Compound activity: PubChem, several laboratories
Shown are actives, neighbours in structure and some others; about 2.9% of the full set was active somewhere.
VIM-2 inh = blocks Pseudomonas aeruginosa VIM-2 metallo-beta-lactamase | 0.89% of 290,000 active | purified VIM-2, nitrocefin hydrolysis, epi-absorbance fluorescence | inhibition, % at 5.6 µM;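 active means inhibition above the mean of all tested compounds plus 3 SD, cutoff set per screening run, cut at about 7.5% in these data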;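 further: red hydrolysis product quenches plate fluorescence so inhibitors raise well fluorescence; 0% = enzyme with DMSO and 100% = DMSO without enzyme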
IMP-1 inh-1 = inhibitors of Pseudomonas aeruginosa IMP-1 metallo-beta-lactamase | purified IMP-1, nitrocefin hydrolysis, epi-absorbance fluorescence | inhibition, % at 5.6 µM | 0.45% of 290,000 active;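 active means inhibition above the mean plus 3 SD of all compounds in the same screening run, cut at about 4.5% in these data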;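 further: 0% = IMP-1 with DMSO and 100% = DMSO wells lacking enzyme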
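Material – recombinant IMP-1 enzyme, purified · Amount – IMP-1 0.2 nM before substrate addition · Medium – HEPES buffer pH 7.1 with ZnSO4 and Brij 35 · Timing – 25 °C, 15 min preincubation, 25 min reaction · Measured by – plate fluorescence quenching by hydrolysis product, ex 480/em 530 nm · Read-out – percent enzyme inhibition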
Mot1-301 SUMO = SUMOylation pathway inhibition by Mot1-301 growth rescue | S. cerevisiae Mot1-301 growth rescue, ATP luminescence, 38.5C; percent above DMSO median, 100 means doubled | growth rescue, % at 18.8 µM | 1% of 320,000 active | AID 2716;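 active means every valid replicate shows activation above 250% relative to neutral control wells; inactive means the rest, any valid replicate at or below 250%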;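 further: OY570 slx delta 5 strain wells were the positive control but not used for scaling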
NALP1 inh = inhibitors of NALP1 inflammasome in yeast | 0.61% of 280,000 active | S. cerevisiae NALP1/ASC/caspase-1 growth, X-gal OD620, 72 h | inhibition, % at 10 µM | AID 2071; in the data active means inhibition mostly above about 24%, no sharp cut-off; inactive means mostly below about 32%
NLRP3 yeast inh = blocks the NALP3 inflammasome reconstituted in yeast; Yeast reconstituted NLRP3/ASC/caspase-1, beta-gal luminescence, 24 h; inhibition, % at 10 µM; 0.39% of 330,000 active; AID 2825;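 active means inhibition of 50% or more; inactive means inhibition below 50%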;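 further: plate controls were induced DMSO wells for no effect and uninduced yeast grown without galactose for full effect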
PolyA inh = blocks polyadenylation in yeast reporter cells | AID 1875 | S. cerevisiae SKY197-pL101 polyadenylation reporter, beta-gal luminescence; efflux-impaired pdr1/pdr3 knockout yeast; score 100 = 6 SD above DMSO | 0.02% of 300,000 active | activity score, % at 12 µM;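 active means lowest replicate activity score at least 50, where 100 means six control SD above control mean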;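 further: yeast exposed to compound for 9 h at 30 °C; higher score means more reporter readthrough which indicates perturbed polyadenylation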
IMP-1 inh-2 = IMP-1 inhibition, counter-screen for VIM-2 inhibitors; 1,300 tested, under 10 active; inhibition, % at 5.6 µM; shares compounds with VIM-2 inh; AID 1856; purified IMP-1, nitrocefin hydrolysis, epi-absorbance fluorescence; call rule not given here;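 further: 0% = enzyme with vehicle and 100% = vehicle without enzyme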
VIM-2 FRET inh = VIM-2 FRET inhibition, artifact counter-screen. shares compounds with VIM-2 inh. purified VIM-2, CCF2 FRET substrate hydrolysis. inhibition, % at 5.6 µM. AID 1857. 23% of 1,300 active;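 active means inhibition above the mean of all tested compounds plus 3 SD, cut at about 19% in these data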;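 further: 0% = VIM-2 plus DMSO and 100% = no enzyme wells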
TEM-1 inh = TEM-1 inhibition, counter-screen for VIM-2 inhibitors; shares compounds with VIM-2 inh; inhibition, % at 5.6 µM; 3% of 1,300 active; AID 1866; Purified TEM-1, nitrocefin hydrolysis, epi-absorbance fluorescence;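 active means inhibition above that campaign's mean inhibition plus 3 SD, cut at about 0.46% in these data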;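 further: 0% = TEM-1 with DMSO and 100% = TEM-1 with 100 µM potassium clavulanate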
Target sequence (P62593 whole entry, looked up): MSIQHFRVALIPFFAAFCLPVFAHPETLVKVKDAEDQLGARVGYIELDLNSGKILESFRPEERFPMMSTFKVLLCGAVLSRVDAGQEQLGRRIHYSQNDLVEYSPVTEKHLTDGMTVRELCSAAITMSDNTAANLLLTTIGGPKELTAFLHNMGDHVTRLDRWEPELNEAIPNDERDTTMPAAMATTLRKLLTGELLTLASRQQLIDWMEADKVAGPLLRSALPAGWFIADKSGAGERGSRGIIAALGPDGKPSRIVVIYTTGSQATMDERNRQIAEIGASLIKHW
VIM-2 confirm 2 = confirmation of P. aeruginosa VIM-2 metallo-beta-lactamase inhibitors. shares compounds with VIM-2 inh. purified VIM-2, nitrocefin hydrolysis, epi-absorbance. inhibition, % at 5.6 µM. 96% of 1,300 active;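 active means inhibition of the VIM-2 beta-lactamase enzyme above about 11% from the earlier first-round screen, limit read from the data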;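 further: 0% = VIM-2 with DMSO and 100% = buffer wells without enzyme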
Starred values were filed as active, the others as inactive; x = not tested or not shown.

SMILES | VIM-2 inh | IMP-1 inh-1 | Mot1-301 SUMO | NALP1 inh | NLRP3 yeast inh | PolyA inh | IMP-1 inh-2 | VIM-2 FRET inh | TEM-1 inh | VIM-2 confirm 2
Cn1ccnc1C1CCCCN1Cc1nc(-c2ccc(Cl)cc2)no1 (stereo not drawn) | -2 | -1 | 91 | 18 | 2 | 7 | x | x | x | x
CCCCN(CC)CCNC(=S)Nc1ccc2nc(N3CCN(C)CC3)cc(C)c2c1 | 1 | 0 | 0 | 26 | 24 | -4 | x | x | x | x
CCN1CCN(CC(O)COc2ccc(C)c(C)c2)CC1 (stereo not drawn) | -4 | -4 | -4 | 10 | 5 | 6 | x | x | x | x
Cc1ccccc1C(=O)Nc1nnc(SCC(=O)NCc2ccco2)s1 | 52* | -2 | -10 | 7 | 24 | 2 | -4 | 75* | -6 | 61*
Cc1c(C)c2c(OCC(=O)N[C@@H](C)C(=O)O)cc3c(c2oc1=O)CCC(C)(C)O3 | 46* | -3 | 5 | -3 | 10 | 7 | -2 | 70* | -6 | 53*
Clc1ccccc1-c1ccc(/C=N/n2cnnc2)o1 | 21* | -4 | -4 | 4 | -9 | 10 | -3 | -1 | -6 | 42*
COc1ccc(/C=C2/SC(c3ccc(C)cc3)=NC2=O)cc1OC | 15* | 0 | 22 | 4 | 24 | 4 | 9.4* | -2 | 20* | 14*
CNC(=O)Nc1cccc(C(F)(F)F)c1 | -2 | -3 | 5 | 12 | 10 | -4 | x | x | x | x
Cc1cc(C)n(CCC(=O)Nc2ccc(-c3ccno3)cc2)n1 | 2 | -2 | 38 | 31 | 19 | 4 | x | x | x | x
CCc1cc2c(=O)c(-c3nc4ccccc4n3C)c(C)oc2c(CN2CCN(C)CC2)c1O | -1 | -3 | -9 | -83 | 7 | 4 | x | x | x | x
Cn1c(N)c(C(=O)c2cc(-c3ccccn3)nc3ccccc23)c(=O)[nH]c1=O | 38* | -15 | x | 11 | 10 | 8 | -6 | -14 | -7 | 42*
N#Cc1cc([N+](=O)[O-])ccc1NC(=O)CSc1n[nH]c(=O)[nH]c1=O | x | x | -18 | x | 12 | x | x | x | x | x
O=C(COC(=O)c1ccc(Br)o1)Nc1ncc(Cl)cc1Cl | -1 | -1 | -7 | 2 | 19 | -7 | x | x | x | x
Cc1cc(OCC(=O)Nc2cccnc2)c2c(C)c(C)c(=O)oc2c1 | 61* | 0 | 25 | 12 | -1 | 15 | -2 | -4 | -5 | 68*
CCCc1cc(=O)oc2cc(OCC(=O)NCCCn3ccnc3)c(Cl)cc12 | 19* | -3 | 7 | -10 | 2 | -8 | -3 | -4 | -6 | 30*
CCOc1ccccc1Nc1cc(C)nc2nc(C)nn12 | 15* | -4 | -3 | 11 | 26 | 6 | -2 | -1 | 0.5* | 28*
CC(=O)OCc1ccccc1Sc1ccccc1C(=O)NCc1ccccc1 | 0 | 1 | 4 | 6 | -5 | 4 | x | x | x | x
COc1ccc(NC(=O)CN(C)CC(=O)N2CC(=O)Nc3ccccc32)cc1 | x | x | 22 | x | 5 | x | x | x | x | x
CCOc1cc(/C=N\Nc2nc(Nc3ccccc3)nc(N3CCOCC3)n2)ccc1OC(=O)c1ccco1 | -4 | -3 | 90 | 4 | 4 | -15 | x | x | x | x
COc1cccc(/C=C2\SC(=S)N(C(C(=O)O)c3ccccc3)C2=O)c1OC (stereo not drawn) | 32* | 1 | 23 | -10 | 11 | -21 | -2 | 26* | -6 | 18*
CCCCn1c(N)c(N(CCOC)C(=O)COC(=O)CCOc2ccccc2)c(=O)[nH]c1=O | x | x | 32 | x | 5 | -26 | x | x | x | x
CN(C)C(CNC(=O)c1c(F)cccc1Cl)c1ccco1 (stereo not drawn) | -2 | -3 | -21 | -1 | -3 | -5 | x | x | x | x
Clc1cc(Br)ccc1OCCn1ccnc1 | -4 | -1 | 7 | 39 | 22 | 5 | x | x | x | x
CC(C)Cn1c(-c2ccccc2F)n[nH]c1=S | 19* | 1 | 0 | 3 | 3 | -11 | -2 | 30* | -7 | 21*
COCc1[nH]nc2c1C(c1ccc(OC)c(OC)c1)C(C#N)=C(N)O2 (stereo not drawn) | -3 | -1 | 3 | -6 | 5 | -1 | x | x | x | x
SMILES | VIM-2 inh | IMP-1 inh-1 | Mot1-301 SUMO | NALP1 inh | NLRP3 yeast inh | PolyA inh | IMP-1 inh-2 | VIM-2 FRET inh | TEM-1 inh | VIM-2 confirm 2
O=c1[nH]c2cc3c(cc2cc1C(c1nnnn1Cc1ccccc1)N1CCCCCC1)OCCO3 (stereo not drawn) | 1 | 0 | -2 | -30 | 3 | 13 | x | x | x | x
COc1ccc(OC)c(S(=O)(=O)N(C)CC(=O)N2CCN(c3ccc(F)cc3)CC2)c1 | 1 | 0 | 27 | x | 12 | 0 | x | x | x | x
Cc1cc(OCC(=O)NCCN2CCOCC2)c2c(C)c(C)c(=O)oc2c1 | 19* | -2 | -12 | 28 | 20 | 0 | -2 | -1 | -5 | 29*
O=C(COc1ccc2c(c1)oc(=O)c1ccccc12)NCCCN1CCOCC1 | 20* | -2 | -11 | 23 | 2 | 1 | -3 | 3 | -8 | 33*
CN(C)CCNC(=O)c1csc(Nc2cccc3ccccc23)n1 | 13* | -2 | 16 | 22 | 18 | -5 | -2 | -1 | -3 | 22*
COc1cc(N=Nc2ccccc2C(=O)O)ccc1O | -2 | -3 | 11 | 15 | 33 | -11 | x | x | x | x
CC1CCN(CCCNC(=O)c2cc3c(=O)n(C)c4ccccc4c3n2C)CC1 | 21* | -3 | -8 | 22 | 4 | 14 | -2 | 2 | -7 | 31*
O=C(NCCn1cccn1)C1CCC(=O)N(CCc2ccccc2)C1 (stereo not drawn) | 0 | -3 | 9 | 0 | 8 | 6 | x | x | x | x
CCOC(=O)c1sc(NC(=O)CCN2CCN(C)CC2)c(C(=O)OCC)c1C | 16* | -2 | 13 | 19 | 5 | -5 | -3 | 1 | -7 | 48*
O=C1C2CCCN2C(c2ccccc2)N1c1cccc(Cl)c1 (stereo not drawn) | -2 | 0 | 88 | 10 | 14 | 8 | x | x | x | x
CC(C)NC(=O)COc1ccccc1C#N | 1 | -1 | -2 | -11 | 6 | -2 | x | x | x | x
CN1CCCN(C(=O)CNC(=O)c2ccc(Cl)cc2Cl)CC1 | x | x | 8 | x | 3 | x | x | x | x | x
CCN1CCN(c2ccc(NC(=O)c3cc(OC)c(OC)c(OC)c3)cc2)CC1 | 24* | -4 | 5 | 11 | 21 | 10 | -4 | -2 | -5 | 38*
CCN(CC)C(=O)c1cc2c(=O)n3cccc(C)c3nc2n1C | 3 | -2 | -9 | 13 | 2 | -6 | x | x | x | x
CCc1cc(=O)oc2c3c(cc(OCC(=O)Nc4cccnc4)c12)OC(C)(C)CC3 | 67* | -4 | 195 | 15 | 17 | 13 | -2 | -7 | -7 | 78*
